TDP2 inh: TDP2 (human) inhibition, absorbance primary screen. inhibition, % at 12.8 µM. recombinant TDP2, T5PNP hydrolysis, p-nitrophenol absorbance 415 nm. O95551. 370,000 compounds, 0.34% hits;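 active = inhibition above the mean of all tested compounds plus 3 SD, set per campaign, cut at about 25% in these data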;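 also: 0% = DMSO with enzyme and 100% = buffer with substrate but no TDP2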
Target sequence (O95551 whole entry, looked up): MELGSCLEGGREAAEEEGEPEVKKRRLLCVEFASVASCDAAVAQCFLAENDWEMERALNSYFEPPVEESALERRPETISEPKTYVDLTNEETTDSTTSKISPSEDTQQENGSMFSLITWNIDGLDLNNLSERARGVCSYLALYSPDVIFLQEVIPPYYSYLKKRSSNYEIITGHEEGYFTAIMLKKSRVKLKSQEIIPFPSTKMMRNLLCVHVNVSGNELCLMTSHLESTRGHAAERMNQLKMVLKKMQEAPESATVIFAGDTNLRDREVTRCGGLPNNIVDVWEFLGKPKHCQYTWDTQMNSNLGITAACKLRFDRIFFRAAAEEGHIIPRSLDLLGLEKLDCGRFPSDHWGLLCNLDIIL
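System: recombinant human TDP2 / Amount: 120 nM TDP2 per well / Also added: 5 mM T5PNP chromogenic substrate / Doses: 12.8 µM single point, 1% DMSO / Incubation: 2 h at 37 °C / Detection: p-Nitrophenol epi absorbance / Evaluation: % inhibition relative to enzyme-containing and enzyme-free wells / Repeats: singlicate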
LEDGF integ inh: blocks HIV-1 LEDGF/p75-dependent DNA integration. TR-FRET IN-LEDGF/p75 DNA integration, Eu/Cy5. inhibition, % at 3.7 µM. 370,000 compounds, 0.64% hits. AID 743269;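 active = inhibition above the screen-wide mean plus 3 SD, cut at about 13% in these data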;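 also: signal is the Cy5 over europium emission ratio at 671 and 618 nm; 0% = plate median of compound wells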
UHRF1 MBD2 ctr: human UHRF1 methylated DNA binding inhibitors. inhibition, % at 4.4 µM. UHRF1 binding to methylated oligo, TR-FRET. AID 687016. 370,000 compounds, 0.75% hits; in the data active = inhibition above about 21%;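 also: UHRF1 SRA domain binding a hemimethylated CpG hairpin DNA probe; 0% = median of test compound wells and 100% = reference inhibitor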
MBD2 DNA inh: blocks human MBD2 binding to methylated DNA; TR-FRET, MBD2 binding to methylated oligonucleotide; 370,000 compounds, 0.31% hits; inhibition, % at 4.4 µM; in the data active = inhibition above about 13%
TDP2 inh conf: human TDP2 inhibition, confirmation; shares compounds with TDP2 inh; recombinant human TDP2, absorbance read-out; inhibition, % at 12.8 µM; 1,100 compounds, 22% hits; in the data active = inhibition above about 25%;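 also: 0% = vehicle with enzyme and 100% = no enzyme buffer only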
IN multimer up: counter-screen for LEDGF/p75 integration inhibitors: HIV-1 integrase multimerization activators; TR-FRET HIV-1 integrase multimerization, biochemical; activation, % at 7.7 µM; 2,000 compounds, 17% hits; shares compounds with LEDGF integ inh; in the data active = activation above about 8.9%
TRFRET interf: TR-FRET optical interference, LEDGF/p75 integration counter-screen; shares compounds with LEDGF integ inh; TR-FRET optical interference counterscreen, HIV-1 IN multimerization; inhibition, % at 7.7 µM; 2,000 tested, under 10 active; AID 1053135;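 active = inhibition above the mean over all tested compounds plus 3 SD, which no compound reached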;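 also: 0% = integrase with antibodies and DMSO and 100% = antibodies without integrase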
IN-LEDGF confirm: confirmation of HIV-1 LEDGF/p75-dependent integration inhibitors; shares compounds with LEDGF integ inh; TR-FRET LEDGF/p75-dependent HIV-1 integration, biochemical; inhibition, % at 3.7 µM; 2,000 compounds, 36% hits; in the data active = inhibition above about 14%
* marks the source's active call; other numbers are inactive results; nt = no result given; ! = not confirmed by another sample. The list is not random: actives were taken first. Their share in the collection is about 1.6%.

SMILES	TDP2 inh	LEDGF integ inh	UHRF1 MBD2 ctr	MBD2 DNA inh	TDP2 inh conf	IN multimer up	TRFRET interf	IN-LEDGF confirm
O=c1cc(-c2cccc([N+](=O)[O-])c2)[nH][nH]1	71*	22*	19	5	15	-2	11	8
COC(=O)C1C(O)=C(C=Nc2ccc(N)cc2)C(=O)CC1(C)C (configuration not stated)	54*	40*	4	-4	-4	2	-12	-6
C=CCN(c1ccccc1)S(=O)(=O)c1cccc(C(=O)NCC(c2ccc(F)cc2)N2CCOCC2)c1 (configuration not stated)	1	-2	2	3	nt	nt	nt	nt
Cc1ccccc1Cn1cc(CN2[C@@H](Cc3ccccc3)COc3cc(Br)ccc3S2(=O)=O)nn1	4	-1	2	2	nt	nt	nt	nt
CC(C)(C)C(=O)CSc1nnc(SCc2cccc3ccccc23)s1	2	-1	-1	1	nt	nt	nt	nt
CCn1ccnc1CNC(=O)c1ccc(OC2CCN(C(=O)COC)CC2)cc1	27*	3	-2	3	-5	nt	nt	nt
C(=N\Nc1nncn1/N=C/c1ccco1)/c1ccco1	55*	37*	-4	-8	0	1	-5	2
COc1cc(C=c2c3ccccc3n3c2cc(-c2ccccc2)[n+]3C)cc(OC)c1OC	39*	29*	7	-2	43*	3	-10	48*
CC1(C)CC(=O)C(C=Nc2ccc(N)cc2)=C(O)C1	54*	36*	8	-10	-10	5	-18	-3
Cc1ccc(S(=O)(=O)N2CCN(C(=O)N(c3ccccc3)c3ccccc3)CC2)cc1	5	2	0	0	nt	nt	nt	nt
CCOC(=O)Cn1cc(CN2CCS(=O)(=O)N(Cc3ccc(F)cc3)C(C(=O)OC)C2)nn1 (configuration not stated)	-1	-2	17	13	nt	nt	nt	nt
COc1ccc(NC(=O)Nc2ccc(O)c3ccccc23)cc1	45*	15*	1	-8	18	7	-24	8
OC(c1ccccc1)(c1ccccc1)C1CCN(CCCOc2cccc(F)c2)CC1	3	-4	2	6	nt	nt	nt	nt
COc1cc(/C=N/Nc2nncn2/N=C/c2ccc(O)c(OC)c2)ccc1O	67*	48*	10	2	7	7	-24	-6
COc1cccc(N2CCN(CC(=O)NCc3ccco3)CC2)c1	-4	-5	-1	-4	nt	nt	nt	nt
O=C(CCC(=O)NC1CCCCC1)NCc1ccc(F)cc1	48*	-2	-2	3	-1	nt	nt	nt
O=c1oc(-c2cccs2)nc2sc3c(c12)CCC3	0	0	-4	1	nt	nt	nt	nt
C[c-]1[c-](C)[c-](C)[c-](C)[c-]1C.[Fe].c1cc2nccc(N3CCCC3)[c-]2c1 (configuration not stated)	34*	20*!	14	5	26*!	0	1	49*
COc1ccccc1C(=O)NC1CCCCN(Cc2ccc(C)cc2)C1=O (configuration not stated)	6	2	0	3	nt	nt	nt	nt
O=C(Cn1cc(COc2c(F)c(F)c(Br)c(F)c2F)nn1)c1ccc(O)cc1	-7	-3	4	-2	nt	nt	nt	nt
CC(C)(C)c1ccc(-c2nnc3sc(COc4ccccc4)nn23)cc1	1	-1	-1	-7	nt	nt	nt	nt
Cc1cc2oc(C(=O)NCCc3ccc(S(N)(=O)=O)cc3)c(C)c2cc1C	30*	-5	0	1	3	nt	nt	nt
CCN=C1NC(c2ccccc2)C(C(=O)OC)=C(C)N1Cc1ccc(C(F)(F)F)cc1 (configuration not stated)	-3	1	3	1	nt	nt	nt	nt
Cc1nn(CCC#N)c(N)c1C1(O)C(=O)Nc2c(Cl)cc(Cl)cc21 (configuration not stated)	26*	-1	-4	-1	4	nt	nt	nt
O=C(NCC1CCCO1)c1cccnc1Nc1ccccc1F (configuration not stated)	40*	-1	4	2	6	nt	nt	nt
SMILES	TDP2 inh	LEDGF integ inh	UHRF1 MBD2 ctr	MBD2 DNA inh	TDP2 inh conf	IN multimer up	TRFRET interf	IN-LEDGF confirm
O=C(NCCc1ccccc1)OCc1cn(-c2cccc(F)c2F)nn1	-1	-5	3	8	nt	nt	nt	nt
Nn1c(SCC(=O)NC2CCCCC2)nnc1-c1cc(-c2ccc(Cl)cc2)n[nH]1	14	-3	-6	3	nt	nt	nt	nt
COc1ccc(OC)c(/C=N/Nc2nncn2/N=C/c2cc(OC)ccc2OC)c1	67*	39*	4	3	7	1	-4	2
COc1ccc(-n2c(COc3ccc(Cl)cc3)nnc2SCC(=O)Nc2ccc3c(c2)OCO3)cc1	-5	-1	-1	-1	nt	nt	nt	nt
COC(=O)[C@]12C[C@H](CC(=O)N3CCSCC3)C(=O)N(Cc3ccc4c(c3)OCO4)C1=C[C@H](C(C)(C)C)O[C@@H]2C	-5	-2	0	1	nt	nt	nt	nt
COc1ccc(-c2ncn(CCC#N)c2[N+](=O)[O-])cc1	11	-2	-4	3	nt	nt	nt	nt
OC(c1ccccc1)(c1ccccc1)C1CCN(CCCNc2ccccc2F)CC1	-2	-3	0	1	nt	nt	nt	nt
COc1cc(C(=O)c2nccc3cc(OC)c(OC)cc23)c([N+](=O)[O-])cc1OC	49*	33*	28*	-2	35*	0	1	45*
CN(Cc1ccc(F)cc1)C(=O)c1cccc2c1C(=O)N(Cc1cccnc1)C2	0	1	-1	6	nt	nt	nt	nt
CCOc1ccc(-c2[nH]nc3c2C(c2ccc4c(c2)OCO4)C(C#N)=C(N)O3)cc1OC (configuration not stated)	27*	-1	-12	-4	5	nt	nt	nt
CCN(CC)CCNC(=O)c1cc(-c2ccco2)nc2ccccc12	2	4	-5	0	nt	nt	nt	nt
COc1ccc(OC)c(S(=O)(=O)Nc2ccc(O)c3ccccc23)c1	41*	23*	-2	-2	8	0	2	-1
O=[N+]([O-])C1=CC=C2C(=NC3(CCCCC3)N2O)C1=NC1CCCCC1	-5	4	3	-4	nt	nt	nt	nt
O=C(NC(=S)Nc1ccccc1Cl)c1cncc(Br)c1	27*	0	-1	-2	-4	nt	nt	nt
COc1cc(/C=N\Nc2nncn2N)ccc1OC(C)=O	57*	58*	8	2	5	0	1	2
O=C(NCc1c(F)cccc1F)C1CCCN(c2ncccn2)C1 (configuration not stated)	-9	-1	1	5	nt	nt	nt	nt
CCOC(=O)c1cnc(SC)nc1N1CCCC1	29*	-2	1	-4	-6	nt	nt	nt
COc1cc(C(O)CO)ccc1O (configuration not stated)	6	2	1	8	nt	nt	nt	nt
